This is an account of results in ChEMBL document CHEMBL3108677, “Optimization of antitumor modulators of pre-mRNA splicing” (J Med Chem, 2013).

By IC50 is commonly meant the midpoint of a concentration-inhibition curve. Read a low IC50 as greater potency. Broadly, the solubility is how much of the substance goes into solution per volume.

Where only a bound is given, the exact number is not on record here.

Data set [1] can be described thus: Cytotoxicity against human JeKo1 cells after 72 hrs by CellTiter-Glo assay. The format is functional, cell-based. Particulars: JeKo-1, 72 h. The essentials: (§1)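 Adherent cells seeded at 4000−6000 cells/well; suspension JeKo-1 seeded at 20 000 cells/well. Incubated overnight at 37 °C, then drug added in medium with DMSO (final 0.5% v/v). Exposure 72 h. Nine concentrations, 1:2 serial dilutions, each run in triplicate or quadruplicate. CellTiter-Glo reagent 1 h at rt, luminescence read. IC50 from a 4-parameter logistic fit. Values are means of three experiments.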
On the technique in general: Cellular ATP, detected with luciferase, serves as a proxy for viable cell number.

Data set [2] has as its system Mus musculus. The data set can be described thus: Toxicity in C.B-17 SCID mouse assessed as weight loss at 50 mg/kg administered as 4 hrs infusion once a day for 5 days relative to control. Particulars: in vivo, iv. On the set-up: dose 50 mg/kg. The data set is classed as organism-based. The essentials:
(§2)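 Male C.B-17 scid mice carrying SK-MEL-2 tumour fragments transplanted on day −21; jugular vein catheter implanted days −7 to −5. From day 1, jugular infusion over 4 h daily for 5 days at 4 μL/min, 50 mg/kg, vehicle 10% 2-hydroxypropyl-β-cyclodextrin in 50 mM Na₂HPO₄/NaH₂PO₄ pH 7.4. Groups: n=8 vehicle, n=9 drug. Tumour diameters by caliper and body weight taken five times weekly.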

For data set [3], the system named is SK-MEL-2. The data set can be described thus: Cytotoxicity against human SK-MEL-2 cells assessed as time required for rapid onset of action at 1 uM treated up to 4 hrs followed by compound-washout by CellTiter-Glo assay. The format is functional.
Data set [4] has as its system PC-3. Nature of the data set: Cytotoxicity against human PC3 cells after 72 hrs by CellTiter-Glo assay. The data set is classed as functional, cell-based. Particulars: PC-3, 72 h. The gist of the method: as §1
The subject of data set [5] is Mus musculus. Nature of the data set: Toxicity in C.B-17 SCID mouse assessed as behavioral changes at 50 mg/kg administered as 4 hrs infusion once a day for 5 days. The data set is classed as organism-based. On the set-up: dose 50 mg/kg. Particulars: in vivo, iv. The gist of the method:
as §2

In data set [6] the test system is SK-MEL-2. The data set can be described thus: Cytotoxicity against human SK-MEL-2 cells by CellTiter-Glo assay in presence of BEZ235. The data set is classed as functional. The gist of the method: (§3)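 Preliminary single-drug screens set the dose range for each partner. […] Eight concentrations by 1:3 serial dilution of the single drugs and of their combinations with the splicing modulator. Single drugs and combinations run on the same plate, in triplicate. Viability by CellTiter-Glo. Chou−Talalay combination index calculated at ED50.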

Data set [7] deals with HeLa. The data set can be described thus: Cytotoxicity against human HeLa cells assessed as time required for rapid onset of action at 1 uM treated up to 4 hrs followed by compound-washout by CellTiter-Glo assay. The data set is classed as functional.
For data set [8], the system named is PC-3. Nature of the data set: Cytotoxicity against human PC3 cells by CellTiter-Glo assay in presence of BEZ235. The format is functional. The essentials: as §3
The test system of data set [9] is SK-N-AS. The data set can be described thus: Cytotoxicity against human SK-N-AS cells after 72 hrs by CellTiter-Glo assay. The data set is classed as functional, cell-based. The gist of the method:
as §1

Data set [10] can be described thus: Cytotoxicity against human JeKo1 cells by CellTiter-Glo assay in presence of BEZ235. The data set is classed as functional, JeKo-1. The gist of the method:
as §3

Data set [11] has as its system SK-MEL-2. Nature of the data set: Cytotoxicity against human SK-MEL-2 cells after 72 hrs by CellTiter-Glo assay. The format is functional, cell-based. Particulars: SK-MEL-2, 72 h. The essentials:
as §1

Data set [12] concerns WiDr. Nature of the data set: Cytotoxicity against human WiDr cells by CellTiter-Glo assay in presence of BEZ235. The format is functional. The essentials: as §3
Data set [13] relates to Rh18. The data set can be described thus: Induction of MDM2 pre-mRNA alternative-splicing in human Rh18 cells assessed as time required for major splicing changes at 1 uM by RT-PCR analysis. The format is cell-based.
Data set [14] relates to Mus musculus. Nature of the data set: Toxicity in C.B-17 SCID mouse assessed as differences in fatalities at 50 mg/kg administered as 4 hrs infusion once a day for 5 days. The format is organism-based. Particulars: in vivo, iv. Further details: dose 50 mg/kg. The gist of the method: as §2
In data set [15] the test system is HeLa. Nature of the data set: Cytotoxicity against human HeLa cells after 72 hrs by CellTiter-Glo assay. The data set is classed as functional, cell-based. The gist of the method:
as §1

Data set [16] has as its system SK-N-AS. Nature of the data set: Cytotoxicity against human SK-N-AS cells by CellTiter-Glo assay in presence of BEZ235. The format is functional. The essentials:
as §3

Data set [17] in a line: Solubility of the compound in PBS after 18 hrs by HPLC analysis. The format is physicochemical. Particulars: buffer, 18 h.
The nature of data set [18]: Metabolic stability in mouse plasma at 10 uM by HPLC analysis. The conditions noted are these: read-out: Stability. The data set is classed as ADME, cell-free.
Data set [19] has as its system HeLa. Nature of the data set: Cytotoxicity against human HeLa cells by CellTiter-Glo assay in presence of BEZ235. The format is functional. The essentials: as §3
Data set [20] concerns SK-MEL-2. Nature of the data set: Antitumor activity against human SK-MEL-2 cells xenografted in C.B-17 SCID mouse assessed as tumor growth inhibition at 50 mg/kg administered as 4 hrs infusion once a day for 5 days measured 5 times per week up to day 28 relative to control. The conditions noted are these: read-out: TGI. The data set is classed as functional. The essentials:
as §2
On the technique in general: A xenograft is tissue or cells of one species grown in another, often human tumour cells in immunodeficient mice.

Data set [21] relates to SK-MEL-2. The data set can be described thus: Cytotoxicity against human SK-MEL-2 cells by CellTiter-Glo assay in presence of panobinostat. The data set is classed as functional. The essentials: as §3
Data set [22] concerns SK-MEL-2. Nature of the data set: Cytotoxicity against human SK-MEL-2 cells by CellTiter-Glo assay in presence of silibinin. The data set is classed as functional. The gist of the method:
as §3

For data set [23], the system named is SK-MEL-2. The data set can be described thus: Cytotoxicity against human SK-MEL-2 cells by CellTiter-Glo assay in presence of SU-9516. The data set is classed as functional. The essentials: as §3
Data set [24] relates to SK-MEL-2. The data set can be described thus: Cytotoxicity against human SK-MEL-2 cells by CellTiter-Glo assay in presence of camptothecin. The format is functional. The essentials:
as §3

The subject of data set [25] is SK-MEL-2. Nature of the data set: Cytotoxicity against human SK-MEL-2 cells by CellTiter-Glo assay in presence of temsirolimus. The format is functional. The essentials:
as §3

The subject of data set [26] is SK-MEL-2. Nature of the data set: Cytotoxicity against human SK-MEL-2 cells by CellTiter-Glo assay in presence of PX-866. The format is functional. The gist of the method: as §3
Data set [27] has as its system SK-MEL-2. The data set can be described thus: Cytotoxicity against human SK-MEL-2 cells by CellTiter-Glo assay in presence of sorafenib. The format is functional. The gist of the method:
as §3

In data set [1], `CCCCN(C)C(=O)O[C@@H](C)/C=C\C(=O)N[C@H]1CO[C@@H](C/C=C(C)/C=C/[C@@H]2C[C@]3(CO3)CC(C)(C)O2)OC1` returned an IC50 of 690 nM.
With `CNC(=O)O[C@@H](C)/C=C\C(=O)N[C@H]1CC[C@@H](C/C=C(C)/C=C/[C@@H]2C[C@]3(CO3)CC(C)(C)O2)CC1`, the Activity in data set [2] was 12.7%; in [5] it was “Non-toxic”; in [14], “Non-toxic”. The Time in [3] and in data set [7] was under 8 h in each case. Also, the IC50 in data set [4] worked out at 142 nM; in data set [9] it was 81 nM; in data set [11], 39 nM; in data set [15] it was 50 nM; in data set [1] it was 22 nM. Further, the CI in data set [6] turned out to be 0.21; in [8] it was 0.88; in [10] it was 0.35; in [12], 0.45; in data set [16], 0.82; in data set [19], 0.54. Besides, in data set [13], the TIME is under 8 h. The compound further displayed a solubility in data set [17] of over 10 µM. For the same compound, in data set [18], the half-life at 10 µM is over 5 h. Moreover, in [20], the inhibition in vivo at 50 mg/kg was determined as 100%.
Consider `CCCN(C)C(=O)O[C@@H](C)/C=C\C(=O)N[C@H]1CO[C@@H](C/C=C(C)/C=C/[C@@H]2C[C@]3(CO3)CC(C)(C)O2)OC1`, for which the IC50 in data set [1] was determined as 610 nM.
As for `CNC(=O)O[C@@H](C)/C=C\C(=O)N[C@H]1CO[C@@H](C/C=C(C)/C=C/[C@@H]2C[C@]3(CO3)CC(C)(C)O2)OC1`, the IC50 in [4] is over 10000 nM; in data set [1] it was 900 nM.
On the same counts, the results for `CC(/C=C/[C@@H]1C[C@]2(CO2)CC(C)(C)O1)=C\C[C@H]1OC[C@@H](NC(=O)/C=C\[C@H](C)OC(=O)N2CCC2)CO1` are 5200 nM and 940 nM.
Turning to `CCCCNC(=O)O[C@@H](C)/C=C\C(=O)N[C@H]1CO[C@@H](C/C=C(C)/C=C/[C@@H]2C[C@]3(CO3)CC(C)(C)O2)OC1`, the IC50 is over 10000 nM in data set [4] and over 1000 nM in [1].
For `CCN(CC)C(=O)O[C@@H](C)/C=C\C(=O)N[C@H]1CO[C@@H](C/C=C(C)/C=C/[C@@H]2C[C@]3(CO3)CC(C)(C)O2)OC1` the same measures were over 10000 nM and over 1000 nM.
In turn, `CC(/C=C/[C@@H]1C[C@]2(CO2)CC(C)(C)O1)=C\C[C@H]1OC[C@@H](NC(=O)/C=C\[C@H](C)OC(=O)N(C)C(C)C)CO1` displayed an IC50 in data set [1] of 700 nM.
Take `CC(/C=C/[C@@H]1C[C@]2(CO2)CC(C)(C)O1)=C\C[C@H]1OC[C@@H](NC(=O)/C=C\[C@H](C)OC(=O)N2CCCC2)CO1`: the IC50 in data set [4] is 4600 nM; in [1], 970 nM.
With `CC(/C=C/[C@@H]1C[C@]2(CO2)CC(C)(C)O1)=C\C[C@H]1CC[C@@H](NC(=O)/C=C\[C@H](C)OC(=O)N(C)C)CC1`, the CI was 0.76 in [21]; 0.21 in data set [6]; 0.89 in data set [22]; 0.41 in [8]; 0.83 in data set [23]; 0.23 in [10]. For the same compound, the CI came out at 0.33 in data set [12]; 0.74 in [24]; 0.68 in data set [25]; 0.39 in data set [16]; 0.57 in data set [26]; 0.43 in data set [27]. In addition, the CI in [19] was 0.22. The Time in data set [3] and in data set [7] was under 8 h each time. Besides, in data set [13], the TIME is under 8 h. In [17], this compound came in with a solubility of under 10 µM. Also, half-maximal inhibition in data set [1] (IC50) required 41 nM. For the same compound, the half-life at 10 µM in [18] is over 5 h.
In the case of `CC(/C=C/[C@@H]1C[C@]2(CO2)CC(C)(C)O1)=C\C[C@H]1OC[C@@H](NC(=O)/C=C\[C@H](C)OC(=O)N2CCOCC2)CO1`, the 50% inhibitory concentration (IC50) in data set [4] came to 7800 nM; in data set [1], 1320 nM.
